How the values were obtained:
[1] = Redox activity of compound assessed as redox index at 100 uM in presence of 1 mM DTT measured by HRP-PR assay; type: physicochemical
Summary of the method: (§1)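 H2O2 from redox cycling, with or without DTT, detected with horseradish peroxidase-phenol red (HRP-PR).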

[2] = Redox activity of compound assessed as redox index at 100 uM measured by HRP-PR assay; type: physicochemical; summary of the method: as §1
[3] = Thiol reactivity of compound measured by TNB2- assay; type: physicochemical
Summary of the method: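 Reactivity toward the thiol surrogate TNB2– in a nonproteinaceous setting without TCEP. Reversibility tested by adding TCEP and checking that absorbance was restored.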

[4] = Redox activity of compound assessed as redox index at 10 uM measured by resazurin assay; type: physicochemical
Summary of the method: (§2)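 Free radicals formed by redox cycling with DTT detected with resazurin by fluorimetric read-out. Spectral interference checked.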

[5] = Redox activity of compound assessed as redox index at 100 uM in presence of 100 uM TCEP measured by H2DCFDA assay; type: physicochemical
Summary of the method: (§3)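 Reactive oxygen species, with or without the reducing agent TCEP, detected with the fluorescent probe H2DCFDA. Compound spectral interference (autofluorescence) checked under the assay conditions.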

[6] = target: Replicase polyprotein 1ab (Severe acute respiratory syndrome coronavirus 2) (UniProt P0DTD1); assay: Inhibition of recombinant SARS-CoV-2 3CLpro expressed in Escherichia coli NiCo21(DE3) assessed as residual activity at 500 uM using DABCYL-KTSAVLQSGFRKME-EDANS as substrate preincubated for 30 mins followed by substrate addition and measured by FRET assay relative to control
Summary of the method: (§4)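 Kinetic fluorescence read-out of cleavage of a FRET substrate carrying a DABCYL–EDANS pair. Compounds were tested at 500–625 μM, and <50% residual activity was taken as the activity threshold. To exclude false positives, absorbance at the excitation and emission wavelengths and autofluorescence of the compounds were measured.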

[7] = target: D-alanine--D-alanine ligase B (Escherichia coli K-12) (UniProt P07862); assay: Inhibition of recombinant Escherichia coli DdlB assessed as residual activity at 500 uM using D-alanine as substrate incubated for 20 mins and measured by malachite green based colorimetric assay relative to control
Summary of the method: (§5)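 Screened at 500–625 μM with malachite green colorimetric read-out. Activity threshold was <50% residual activity.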

[8] = target: UDP-N-acetylglucosamine 1-carboxyvinyltransferase (Escherichia coli K-12) (UniProt P0A749); assay: Inhibition of recombinant Escherichia coli MurA assessed as residual activity at 500 uM using UDP-N-acetylglucosamine as substrate preincubated for 30 mins followed by substrate addition and measured by malachite green based colorimetric assay relative to control
Summary of the method: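 E. coli MurA at 500–625 μM with 30 min preincubation before substrate addition. Malachite green colorimetric read-out. Activity threshold was <50% residual activity.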

[9] = Redox activity of compound assessed as redox index at 1 uM measured by resazurin assay; type: physicochemical; summary of the method: as §2
[10] = target: UDP-N-acetylglucosamine 1-carboxyvinyltransferase (Escherichia coli K-12) (UniProt P0A749); assay: Inhibition of recombinant Escherichia coli MurA assessed as residual activity at 500 uM using UDP-N-acetylglucosamine as substrate and measured by malachite green based colorimetric assay relative to control; summary of the method: as §5
[11] = target: Replicase polyprotein 1ab (Severe acute respiratory syndrome coronavirus 2) (UniProt P0DTD1); assay: Inhibition of recombinant SARS-CoV-2 3CLpro expressed in Escherichia coli NiCo21(DE3) assessed as residual activity at 500 uM using DABCYL-KTSAVLQSGFRKME-EDANS as substrate preincubated for 30 mins in presence of 1mM DTT followed by substrate addition and measured by FRET assay relative to control; summary of the method: as §4
[12] = target: UDP-N-acetylglucosamine 1-carboxyvinyltransferase (Escherichia coli K-12) (UniProt P0A749); assay: Inhibition of recombinant Escherichia coli MurA assessed as residual activity at 500 uM using UDP-N-acetylglucosamine as substrate preincubated for 30 mins in presence of 1 mM DTT followed by substrate addition and measured by malachite green based colorimetric assay relative to control
[13] = system: Mycobacterium tuberculosis; assay: Inhibition of Mycobacterium tuberculosis MetAP1a assessed as residual activity at 625 uM using L-methionine 7-amido-4-methylcoumarin as fluorogenic substrate and measured by fluorescence based assay
Summary of the method: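 Kinetic fluorescence assay in which the enzyme hydrolyses L-methionine 7-amido-4-methylcoumarin to fluorescent 7-amino-4-methylcoumarin. Compounds were tested at 500–625 μM, and activity was called at <50% residual activity. Spectral interference was checked by measuring absorbance at the excitation and emission wavelengths and compound autofluorescence.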

[14] = Redox activity of compound assessed as redox index at 100 uM measured by H2DCFDA assay; type: physicochemical; summary of the method: as §3
[15] = Aqueous stability of the compound at pH 7.4 measured after 60 mins by spectrophotometric analysis; type: physicochemical; conditions: buffer, pH 7.4, 1 h
Summary of the method: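 Followed by spectrophotometry as changes in the compound absorption spectrum over time in 50 mM Tris-HCl pH 7.4, 0.5 mM EDTA, read after 60 min in 96-well microplate format. Compounds with low absorbance were not evaluated.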

UDP-N-acetylglucosamine 1-carboxyvinyltransferase (Escherichia coli K-12), sequence (P0A749 whole entry): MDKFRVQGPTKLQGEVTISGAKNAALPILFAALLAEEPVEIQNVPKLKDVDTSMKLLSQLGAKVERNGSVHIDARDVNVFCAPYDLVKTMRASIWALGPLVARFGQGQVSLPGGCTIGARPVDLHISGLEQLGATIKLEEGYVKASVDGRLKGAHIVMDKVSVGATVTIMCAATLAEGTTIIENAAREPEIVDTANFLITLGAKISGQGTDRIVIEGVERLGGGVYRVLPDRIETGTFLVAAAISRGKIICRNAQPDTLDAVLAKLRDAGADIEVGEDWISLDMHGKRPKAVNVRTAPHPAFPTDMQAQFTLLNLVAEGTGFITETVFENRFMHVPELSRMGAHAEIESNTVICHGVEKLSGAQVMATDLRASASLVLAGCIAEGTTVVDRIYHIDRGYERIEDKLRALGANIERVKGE

SMILES	Activity_index [1]	Activity_index [2]	Activity [3]	Activity_index [4]	Activity_index [5]	Activity [6]	Activity [7]	Activity [8]	Activity_index [9]	Activity [10]	Activity [11]	Activity [12]	Activity [13]	Activity_index [14]	Stability [15]
Nc1nc(C(=O)O)cs1	1	1	Active	1.1	1.6	14.2%	96%	0%	1	1.6%	84.9%	107%	155%	2.1	
CC(C)(C)c1csc(N)n1	1	1	Active	0.9	0.5	13%	94%	3.5%	1.1	5.7%	79.1%	106%	128%	1.1	
Brc1cnc(Br)s1	1	1	Active	0.9	1	17.1%	91%	0%	0.9	13.1%	79.9%	99%	71.7%	0.7	
Nc1nnc(C2CC2)s1	1.1	1.1		0.9	1.2	34.2%	96%	2.2%	0.9	3.5%	79.3%	99.8%	92.5%	1.2	Stable
Nc1nc(CC(=O)O)cs1	1	1.1		1	0.9	105%	96%	79.4%	0.9	90.8%	84.2%	99.2%	125%	1.1	Stable
O=C(O)c1csc(Br)n1	1	1		0.9	1	73.6%	92%	96%	0.9	102%	73.7%	101%	81.7%	1	Stable
N#Cc1cnc(NC(=O)CC(=O)O)s1	1	1		1	0.8	93.5%	96%	20.3%	0.9	72.3%	79.7%	109%	146%	0.7	Stable
COC(=O)c1cnc(Br)s1	1	1		1.1	1.1	100%	96%	93%	1	96.6%	92.9%	102%	99.2%	1	Stable
Nc1nnc(C(F)(F)F)s1	1	1		1	0.9	66.8%	100%	18%	0.9	56.9%	82.9%	101%	142%	1	Stable
CCOC(=O)c1cnc(Br)s1	1	1		1	1.1	10.2%	90%	14.9%	0.9	60.1%	66.4%	103%	92.3%	0.9	Stable
NCCc1cn(Cc2cscn2)nn1	1	0.9	Active	0.9	1.5	87.2%	82%	0%	1	28.1%	87.4%	110%	94%	1.2	
Cc1cnc(Br)s1	1	1	Active	1	0.9	19.8%	77%	8.2%	0.9	45.2%	79.1%	105%	116%	0.9	
COC(=O)C(=O)Nc1ncc(Br)s1	1	1		1.1	0.8	89.5%	94%	37.2%	0.9	81.7%	66.2%	112%	156%	0.8	Unstable
O=C(O)c1csc(-c2ccncc2)n1	1	1		1	1.1	98%	96%	90.4%	1	103%	94.4%	106%	93.4%	1	Stable
Nc1nc(-c2ccncc2)cs1	1	0.8		1	1.2	91.9%	96%	56.7%	1	86.7%	77.8%	103%	110%	1.1	Stable
O=C(O)c1scnc1Br	1	1		0.9	1.1	135%	96%	83.1%	0.9	99.5%	80.1%	111%	122%	1.1	Stable
Clc1nccs1	1	1		0.9	0.9	23.1%	93%	0.8%	1	18.9%	73.8%	107%	122%	1	Stable

Source: ChEMBL document CHEMBL5104216, “Fragment-Sized Thiazoles in Fragment-Based Drug Discovery Campaigns: Friend or Foe?” (ACS Med Chem Lett, 2022)
